# Rows were chosen to be rich in hits. Some 6.5% of all compounds tested hit in one or more screens of this group.
# Ecoli WT expand: blocks growth of wild type E. coli BW25113; OD600 absorbance; AID 710; actives 0.15% (n = 98,000); growth inhibition, % at 100 µM;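 active means growth inhibition above about 50% at one test dose, limit read from the data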;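 further: growth measured after 20 h incubation at 37 °C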
# PTK2B oligo ant: blocks oligomerization of human Pyk2 in cells | Q293 cells, Pyk2 FERM NanoBiT luminescence; hits give low values | actives 0.83% (n = 99,000) | z-score (the deposit names both 25 µM and 10 µM);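 active means Z-score of -3 or lower, scaled per plate to the spread of control and sample wells; inactive means z-score above -3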;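 further: negative z-score means lost luminescence so less FERM oligomerization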
# PostGolgi ctrl: inhibits growth of the yeast control strain; AID 738; efflux-deficient yeast background strain, growth absorbance A615, 16 h; inhibition, % at 10 µM; actives 5% (n = 98,000)
# PostGolgi yeast: growth inhibition of a yeast mutant, post-Golgi transport screen | post-Golgi transport phenotypic cell assay | inhibition, % at 10 µM | actives 0.9% (n = 98,000) | AID 739;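 further: yeast cells grown in 1536-well plates; yeast grown about 18 h at 30C before absorbance read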
# tolC growth inh: blocks growth of E. coli BW25113 tolC mutant; OD615; growth inhibition, % at 10 µM (by protocol); actives 2.2% (n = 65,000);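 active means growth inhibition at or above a cutoff equal to the mean over every tested compound plus 3 SD, cut at about 60% in these data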;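 further: growth measured after 20 h incubation at 37 °C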
#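 Test system: tolC-deleted E. coli BW25113 | Medium: LB with kanamycin 50 µg/mL | Compound dosing: Single concentration, 10 µM final per compound | Schedule: 37 °C, 20 h exposure | Measured by: OD at 615 nm | Evaluation: Percent growth inhibition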
# Candida biofilm: kills Candida albicans biofilms | C. albicans biofilm + clotrimazole, Alamar Blue | inhibition, % at 6 µM | actives 0.14% (n = 85,000);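 active means inhibition above 20%; inactive means inhibition below 20%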;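 further: preformed 24 hr biofilms exposed to compound for 48 hr; 0% = biofilm without compound and 100% = blank killed by clotrimazole plus chlorhexidine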
# Numbers without * were called inactive; . = no result given; ! = not active in a repeat. Unless noted, no stated cut-off is given here; in the data, active means inhibition above about 30%; inactive means the rest.
SMILES,Ecoli WT expand,PTK2B oligo ant,PostGolgi ctrl,PostGolgi yeast,tolC growth inh,Candida biofilm
COc1cccc(OCC(O)CN2CCC(Cc3ccccc3)CC2)c1 (stereo not drawn),-5,0.5,4,5,-1,8
c1ccc(-c2oc3ncnc(NCCCn4ccnc4)c3c2-c2ccccc2)cc1,2,-2.7,66*,3,98*,8
Cc1cccc(Cn2c(N(C)Cc3ccccc3)nc3c2c(=O)[nH]c(=O)n3C)c1,1,.,47*,-5,33,14
O=c1nc(NC2CCCC2)ccn1Cc1cccc(Br)c1,3,-0.73,50*,-6,11,5
O=c1oc2ccccc2n1CCn1c2ccccc2c2nc3ccccc3nc21,-14,-3.1*,4,1,-16,4
CC1CCCCC1NC(=O)CSc1nnnn1-c1ccccc1 (stereo not drawn),7,0.9,-2,38*,7,8
CCc1cccc(C)c1NC(=O)CN1C(=O)c2ccccc2S1(=O)=O,-4,.,29,5,-4,1
COc1ccc(CCC(=O)Nc2nc3c(s2)CN(C)CC3)cc1OC,-1,0.72,14,-7,-11,5
Cc1cc(C)nc(N2CCCC(C(=O)NCC(c3ccccc3)c3ccccc3)C2)n1 (stereo not drawn),.,-0.79,.,.,.,6
CCOc1ccc(NC(=O)N(C2CCCCC2)C(C)c2cccnc2)cc1 (stereo not drawn),2,.,28,63*,.,11
CN(CC(=O)N1CCN(c2cccc(Cl)c2)CC1)S(=O)(=O)c1cnc[nH]1,.,.,.,.,.,-2
COc1ccc(NC(=S)NCCCN2CCN(C3CCCCC3)CC2)cc1,.,0.51,.,.,.,.
NC(=O)c1cnccn1,.,.,.,.,-9,.
Cc1ccc(SCc2ccc(C(=O)NCc3ccncc3)cc2)cc1,-10,-0.25,5,1,.,.
COc1ccc(N(CC(=O)Nc2ccc3c(c2)OCO3)S(=O)(=O)c2ccccc2)c(OC)c1,-20,-3.2*,12,3,31,5
CSc1ccc(Cl)c(C(=O)OCC(=O)N2CCOCC2)c1,3,0.79,-6,26,0,5
CCOc1ccc(NC(=O)CCCOc2cc(=O)n(C)c3ccccc23)cc1,-10,-0.67,16,23,.,13
O=C(NCc1ccccc1)N1CCN(c2ccccc2F)CC1,-10,0.18,31*,4,-6,8
CCCn1c(-c2ccccc2)nc2c(=O)n(C)c(=O)[nH]c21,-1,-0.48,36*,3,7,5
O=S(=O)(c1ccc2c(c1)OCCO2)N1CCC(c2nc3ccc(Cl)cc3[nH]2)CC1,-4,-3.4*,-4,-6,38,-1
CCOC(=O)c1ccc(N2C(=O)c3n[nH]c(C)c3C2c2ccccc2)cc1 (stereo not drawn),7,-3.1*,12,-2,-5,7
O=C(O)CCSc1ccc2ccccc2n1,-4,1.9,44*!,1,2,6
Cc1cc(C(=O)Nc2nc3c(s2)CCCC3)no1,1,-0.48,19,4,1,3
O=c1nc(-c2ccccc2)c2cc(Cl)ccc2[nH]1,4,-0.08,-1,-2,-7,7
Cc1ccccc1N1C(=O)C(Cl)=C(N2CCN(c3ccccc3)CC2)C1=O,-14,-1.8,38*,-1,27,.
SMILES,Ecoli WT expand,PTK2B oligo ant,PostGolgi ctrl,PostGolgi yeast,tolC growth inh,Candida biofilm
N/C(=N\OC(=O)c1ccccc1[N+](=O)[O-])c1cccnc1,16,0.44,0,-2,.,.
CCN(CC)c1ccc(N2C(=O)/C(=C/c3cccs3)SC2=S)cc1,-20,0.69,0,6,.,5
Nn1c(SCC(=O)Nc2ccc(F)cc2)nnc1C1CCCCC1,2,0.29,0,-2,-7,-4
COc1cc(NC(=S)N2CCN(C(c3ccccc3)c3ccccc3)CC2)cc(OC)c1,-7,-1.1,11,0,.,.
Cc1cc(C)n2c(SCc3ccccc3Cl)nnc2n1,3,-0.89,39*,-2,.,5
O=C(COC(=O)c1cc(-c2cccs2)nc2ccccc12)NCc1ccco1,-16,-2.1,16,-6,1,-1
Cc1ccc(Nc2cc(C)nn2-c2nc(C)cc(=O)[nH]2)cc1,77*,-1.9,100*,94*,100*,10
CCOc1ccc(C(=O)N2CCN(c3cccc(C)c3C)CC2)cc1,4,0.2,19,17,82*,-2
Cc1ccc(CN2C(=O)CSc3ccc(C(=O)NCCN4CCOCC4)cc32)cc1,-9,-0.15,2,6,-8,3
CC1=NOC(=O)/C1=C\c1ccc(-c2ccc(Cl)cc2Cl)o1,10,-0.87,35*,60*,.,.
COc1cc(NC(=O)CN2CCN(Cc3ccc4c(c3)OCO4)CC2)cc(OC)c1,-3,-0.1,16,-4,.,.
CCCSC1=C(C#N)C(c2ccc(Cl)cc2Cl)CC(=O)N1 (stereo not drawn),0,-1,37*,-2,24,3
Cc1c(NC(=O)CSc2nnc(C(C)Oc3ccc(Cl)cc3)n2-c2ccccc2)c(=O)n(-c2ccccc2)n1C (stereo not drawn),8,-0.13,32*,3,.,.
CCC(CO)NC(=O)c1cc2c(s1)CCC2 (stereo not drawn),7,-0.14,-4,31*,.,.
CCOC(=O)N1CCc2c(sc(NC(C)=O)c2C(N)=O)C1,.,.,.,.,-8,5
CCn1c(SCc2cccc(C)c2)nnc1-c1ccc(C)cc1,15,-1.5,17,-2,.,5
Nn1c(SCC(=O)Nc2ccc(F)cc2)nnc1-c1cccnc1,7,0.9,1,2,-10,9
Cc1ccc(NC(=O)N/C=C/c2ccc(Cl)cc2)cc1,-6,-0.07,31*,-7,.,.
O=C(CSc1nnc(COc2ccc(Cl)cc2)o1)N1c2ccccc2CCc2ccccc21,-6,-0.43,31*,-8,.,4
COC(=O)c1sccc1NC(=O)c1ccc(OC)cc1,-8,-3,31*,11,34,9
CCCc1nc(NCC2CCCO2)c2nnn(Cc3ccccc3)c2n1 (stereo not drawn),.,-1,.,.,.,8
COc1cc(/C=C(/C#N)c2ccccc2)ccc1Oc1ccc([N+](=O)[O-])cn1,-4,0.38,7,10,.,.
C=C(C)COc1ccc(-c2n[nH]c(C)c2-c2ccc(Br)cc2)c(O)c1,8,-0.67,18,6,.,6
COc1ccc(-c2noc(C3CCCN(S(=O)(=O)c4ccc(C)c(Cl)c4)C3)n2)cc1OC (stereo not drawn),3,-1,12,5,11,6
Nc1ccc2c(c1)C(=O)C(=O)c1ccccc1-2,33,-4.1*,14,14,.,3
COc1ccc(Br)cc1/C=N/NC(=O)c1nc(-c2ccccc2)n2c1CCCCC2,-17,-2.2,36*,20,.,.

# Screening data as filed in PubChem BioAssay.
